# In paper PMC5665024 (Chemical research in toxicology, 2017):
# Read-outs that look alike come from different tables or passages of the source.
# Columns and labels:
# GM12878 cells = test: MTS assay of cell proliferation, GM12878; type: cell-based, human; conditions: for IC50: Homo sapiens
# Procedure, shortened: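 Lymphoblasts grown in RPMI 1640 with 15% FBS at 37 °C and 5% CO2. Plated at 5 × 10^3 per well, grown 24 h, then exposed 24 or 72 h to test compound alone or with 10 μM lignan inhibitor added. DMSO 0.2% final; vehicle controls. MTS/PMS in PBS pH 7.2 for 4 h at 37 °C; A492; cell-free background. Triplicate; normalized absorbance fitted for IC50 with 95% CI.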
# UACC903 cells = test: MTS assay of cell proliferation, UACC903; type: cell-based, human; conditions: for IC50: Homo sapiens; for decrease of EC50 due to HNL/BLM combination: UACC903, combination with honokiol (10 μM)
# Procedure, shortened: (§1)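 Cells grown in DMEM with 10% FBS at 37 °C and 5% CO2. Plated at 5 × 10^3 per well, grown 24 h, then exposed 24 or 72 h to test compound alone or in pairs: 10 μM bleomycin-type or 250 μM alkylating agent added to the lignan, or 10 μM lignan added to either. DMSO 0.2% final; vehicle controls. MTS/PMS for 4 h; A492; cell-free background. Triplicate; IC50 fit, 95% CI.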
# MCF7 cells = test: MTS assay of cell proliferation, MCF7; type: cell-based, human; conditions: for IC50: Homo sapiens; for decrease of EC50 due to HNL/BLM combination: MCF7, combination with honokiol (10 μM)
# Procedure, shortened: as §1
# A549 cells = test: MTS assay of cell proliferation, A549; type: cell-based, human; conditions: for IC50: Homo sapiens
# Procedure, shortened: as §1
# PANC1 cells = test: MTS assay of cell proliferation, PANC1; type: cell-based, human; conditions: for IC50: Homo sapiens
# Procedure, shortened: as §1
# [1] = tested on: human cancer cell lines A549, MCF7, PANC-1, UACC903; test: MTS assay of cell proliferation, cell lines not specified; type: cell-based; conditions: combination with honokiol, cell line not specified
# Procedure, shortened: as §1
# pol β = conditions: linear mixed-mode inhibition mechanism; cited from earlier work
# [2] = PANC1, combination with honokiol (10 μM)
molecule,measurement,setting,value
"Cn1nnc2c(C(N)=O)ncn2c1=O [TMZ, temozolomide]",IC50,"GM12878 cells; 24 h, read-out: −log(IC50) (95% CI), GM12878, 24 h, tested compound alone (converted)",< 1000 µM
same,IC50,"GM12878 cells; 72 h, read-out: −log(IC50) (95% CI), GM12878, 72 h, tested compound alone (converted)",316 µM
same,IC50,"UACC903 cells; UACC-903, 24 h, read-out: −log(IC50) (95% CI), UACC903, 24 h, tested compound alone (converted)",631 µM
same,IC50,"UACC903 cells; UACC-903, 72 h, read-out: −log(IC50) (95% CI), UACC903, 72 h, tested compound alone (converted)",316 µM
same,IC50,"MCF7 cells; MCF7, 24 h, read-out: −log(IC50) (95% CI), MCF7, 24 h, tested compound alone (converted)",501 µM
same,IC50,"MCF7 cells; MCF7, 72 h, read-out: −log(IC50) (95% CI), MCF7, 72 h, tested compound alone (converted)",200 µM
same,IC50,"A549 cells; A549, 24 h, read-out: −log(IC50) (95% CI), A549, 24 h, tested compound alone (converted)",398 µM
same,IC50,"A549 cells; A549, 72 h, read-out: −log(IC50) (95% CI), A549, 72 h, tested compound alone (converted)",251 µM
same,IC50,"PANC1 cells; PANC-1, 24 h, read-out: −log(IC50) (95% CI), PANC1, 24 h, tested compound alone (converted)",316 µM
same,IC50,"PANC1 cells; PANC-1, 72 h, read-out: −log(IC50) (95% CI), PANC1, 72 h, tested compound alone (converted)",158 µM
same,decrease of EC50 due to HNL/TMZ combination,PANC1 cells; [2],up to three-fold
same,decrease of EC50 due to HNL/TMZ combination,[1],up to three-fold
same,decrease of EC50 due to HNL/TMZ combination,[1]; listed as temozolomide,three-fold
C=C(C)[C@@H]1CC[C@]2(C)[C@H](CC=C3[C@@H]4C[C@@](C)(C(=O)O)CC[C@]4(C)CC[C@]32C)[C@@]1(C)CCC(=O)O [koetjapic acid],Ki,pol β,low micromolar range
bleomycin [BLM],−log(IC50) (95% CI),"GM12878 cells; GM12878, 24 h, supplemented with 10 μM HNL","4.2 (4.0, 4.3)"
same,−log(IC50) (95% CI),"GM12878 cells; GM12878, 24 h, tested compound alone","4.1 (3.91, 4.3)"
same,−log(IC50) (95% CI),"GM12878 cells; GM12878, 72 h, supplemented with 10 μM HNL","4.20 (4.0, 4.4)"
same,−log(IC50) (95% CI),"GM12878 cells; GM12878, 72 h, tested compound alone","4.1 (4.0, 4.3)"
same,−log(IC50) (95% CI),"UACC903 cells; UACC903, 24 h, supplemented with 10 μM HNL","5.5 (5.4, 5.7)"
same,−log(IC50) (95% CI),"UACC903 cells; UACC903, 24 h, tested compound alone","4.9 (4.7, 5.0)"
same,−log(IC50) (95% CI),"UACC903 cells; UACC903, 72 h, supplemented with 10 μM HNL","6.3 (6.0, 6.5)"
same,−log(IC50) (95% CI),"UACC903 cells; UACC903, 72 h, tested compound alone","5.22 (5.1, 5.4)"
same,decrease of EC50 due to HNL/BLM combination,UACC903 cells,up to 10 fold
same,decrease of EC50 due to HNL/BLM combination,UACC903 cells; listed as bleomycin,10 fold
same,−log(IC50) (95% CI),"MCF7 cells; MCF7, 24 h, supplemented with 10 μM HNL","6.0 (5.7, 6.2)"
same,−log(IC50) (95% CI),"MCF7 cells; MCF7, 24 h, tested compound alone","4.9 (4.8, 5.0)"
same,−log(IC50) (95% CI),"MCF7 cells; MCF7, 72 h, supplemented with 10 μM HNL","6.3 (6.1, 6.6)"
same,−log(IC50) (95% CI),"MCF7 cells; MCF7, 72 h, tested compound alone","5.3 (5.2, 5.4)"
same,decrease of EC50 due to HNL/BLM combination,MCF7 cells,up to 10 fold
same,decrease of EC50 due to HNL/BLM combination,MCF7 cells; listed as bleomycin,10 fold
same,−log(IC50) (95% CI),"A549 cells; A549, 24 h, supplemented with 10 μM HNL","5.30 (5.18, 5.43)"
same,−log(IC50) (95% CI),"A549 cells; A549, 24 h, tested compound alone","4.8 (4.7, 5.0)"
same,−log(IC50) (95% CI),"A549 cells; A549, 72 h, supplemented with 10 μM HNL","5.6 (5.5, 5.7)"
same,−log(IC50) (95% CI),"A549 cells; A549, 72 h, tested compound alone","5.2 (5.0, 5.3)"
same,−log(IC50) (95% CI),"PANC1 cells; PANC1, 24 h, supplemented with 10 μM HNL","5.9 (5.7, 6.2)"
same,−log(IC50) (95% CI),"PANC1 cells; PANC1, 24 h, tested compound alone","4.9 (4.7, 5.1)"
same,−log(IC50) (95% CI),"PANC1 cells; PANC1, 72 h, supplemented with 10 μM HNL","6.09 (5.9, 6.3)"
same,−log(IC50) (95% CI),"PANC1 cells; PANC1, 72 h, tested compound alone","5.2 (5.0, 5.3)"
same,decrease of EC50 due to HNL/BLM combination,PANC1 cells; [2],up to 10 fold
same,decrease of EC50 due to HNL/BLM combination,"PANC1 cells; PANC1, combination with honokiol (10 μM), listed as bleomycin",10 fold
